In ChEMBL document CHEMBL1144108, “Annocherin and (2,4)-cis- and trans-annocherinones, monotetrahydrofuran Annonaceous acetogenins with a C-7 carbonyl group from Annona cherimolia seeds” (J Nat Prod, 1999):
In brackets after ≈: the same amount, converted by molar mass.

How the values were obtained:
[1] = system: A498; test: Cytotoxicity against human A-498 cells after 7 days by MTT assay; format: functional; settings: A498, 168 h, read-out: ED50 (the source's name)
Summary of the method: (§1)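 Seven-day in vitro MTT cytotoxicity assay run at the Purdue Cancer Center Cell Culture Laboratory to standard protocols. Lines: A-549 lung carcinoma, MCF-7 breast carcinoma, HT-29 colon adenocarcinoma, A-498 kidney carcinoma, PC-3 prostate adenocarcinoma, MIA PaCa-2 pancreatic carcinoma. Adriamycin served as positive control.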

[2] = system: A498; test: Selectivity for human A498 cells over human HT29 cells; format: functional
[3] = system: MIA PaCa-2; test: Cytotoxicity against human MIA PaCa2 cells after 7 days by MTT assay; format: functional; settings: MIA PaCa-2, 168 h, read-out: ED50 (the source's name); summary of the method: as §1
[4] = Toxicity to brine shrimp larvae; format: organism-based; settings: artemia salina, in vivo
[5] = system: MCF7; test: Cytotoxicity against human MCF7 cells after 7 days by MTT assay; format: functional; settings: MCF7, 168 h, read-out: ED50 (the source's name); summary of the method: as §1
[6] = system: A549; test: Cytotoxicity against human A549 cells after 7 days by MTT assay; format: functional; settings: A549, 168 h, read-out: ED50 (the source's name); summary of the method: as §1
[7] = system: HT-29; test: Cytotoxicity against human HT-29 cells after 7 days by MTT assay; format: functional; settings: HT-29, 168 h, read-out: ED50 (the source's name); summary of the method: as §1
[8] = system: PC-3; test: Cytotoxicity against human PC-3 cells after 7 days by MTT assay; format: functional; settings: PC-3, 168 h, read-out: ED50 (the source's name); summary of the method: as §1
[9] = system: MIA PaCa-2; test: Selectivity for human A498 cells over human MIA PaCa2 cells; format: functional

Structure (SMILES)	EC50 [1] [µg/mL]	Selectivity ratio [2]	EC50 [3] [µg/mL]	LC50 [4] [µg/mL]	EC50 [5] [µg/mL]	EC50 [6] [µg/mL]	EC50 [7] [µg/mL]	EC50 [8] [µg/mL]	Selectivity ratio [9]
CCCCCCCCCCCC[C@H](O)[C@@H]1CC[C@@H]([C@@H](O)CCCCCCCC(O)CC[C@@H](O)CC2=C[C@H](C)OC2=O)O1 (some centres undefined)	2.96 (≈ 4.96 µM)	1000	0.001 (≈ 0.00168 µM)	0.0125 (≈ 0.0209 µM)	0.011 (≈ 0.0184 µM)	1.63 (≈ 2.73 µM)	0.001 (≈ 0.00168 µM)	1.32 (≈ 2.21 µM)	1000
CCCCCCCCCCCC[C@H](O)[C@@H]1CC[C@@H]([C@@H](O)CCCCCCCC(=O)CC[C@@H](O)CC2=C[C@H](C)OC2=O)O1 [ANNOCHERIN]	0.022 (≈ 0.037 µM)	161	2.88 (≈ 4.84 µM)	0.137 (≈ 0.23 µM)	0.308 (≈ 0.518 µM)	1.67 (≈ 2.81 µM)	3.54 (≈ 5.95 µM)	0.862 (≈ 1.45 µM)	131
COc1cccc2c1C(=O)c1c(O)c3c(c(O)c1C2=O)C[C@@](O)(C(=O)CO)C[C@@H]3O[C@H]1C[C@H](N)[C@H](O)[C@H](C)O1 [DOXORUBICIN]	0.0156 (≈ 0.0287 µM)	–	0.00101 (≈ 0.00186 µM)	–	0.129 (≈ 0.237 µM)	0.0043 (≈ 0.00791 µM)	0.0168 (≈ 0.0309 µM)	0.0499 (≈ 0.0918 µM)	–
